{
  "source": "ChEMBL document CHEMBL1157729",
  "about": "“Structure-activity relationship and mechanism of action studies of manzamine analogues for the control of neuroinflammation and cerebral infections” (J Med Chem, 2010)",
  "key": {"Plasmodium berghei [1]": {"tested_on": "Plasmodium berghei", "test": "Antiplasmodial activity against Plasmodium berghei NK65 infected in Swiss Webster mice (Mus musculus) assessed as parasitaemia cure at 200 mg/kg, perorally administered 1 day after infection measured after 28 days post infection", "assay_type": "functional", "conditions": "Plasmodium berghei, NK65, route oral", "procedure,_shortened": "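Male Swiss Webster mice (18-20 g), at least 5 per group, were inoculated ip with 2×10^7 P. berghei NK-65-parasitized red cells from a donor mouse and given a single oral dose (100 μl). Stock was made in SSV or 0.1 M HCl and diluted in SSV or 0.01 M HCl. Parasitemia was read from Giemsa-stained tail blood smears from day 5 to day 28. Cure meant no parasitemia through day 28.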"}, "Plasmodium berghei [2]": {"tested_on": "Plasmodium berghei", "test": "Antiplasmodial activity against Plasmodium berghei NK65 infected in Swiss Webster mice (Mus musculus) assessed as average parasitaemia at 5 mg/kg, perorally administered 1 day after infection for 3 days measured after 7 days post infection", "assay_type": "functional", "conditions": "route oral"}, "Plasmodium berghei [3]": {"tested_on": "Plasmodium berghei", "test": "Antiplasmodial activity against Plasmodium berghei NK65 infected in Swiss Webster mice (Mus musculus) assessed as inhibition of parasitaemia at 50 mg/kg, perorally administered 1 day after infection measured after 5 days post infection", "assay_type": "functional", "conditions": "route oral", "procedure,_shortened": "(§1)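 Male Swiss Webster mice (18-20 g, ≥5/group) inoculated i.p. with 2×10^7 P. berghei NK-65 parasitized RBC, given a single oral dose (100 μl, SSV or dilute HCl vehicle); parasitemia by Giemsa-stained tail blood smears days 5–28; activity as % decrease versus untreated controls on day 5.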"}, "Plasmodium yoelii": {"tested_on": "Plasmodium yoelii", "test": "Antiplasmodial activity against Plasmodium yoelii infected in perorally dosed mice (Mus musculus)", "assay_type": "functional", "conditions": "po"}, "Plasmodium berghei [4]": {"tested_on": "Plasmodium berghei", "test": "Antiplasmodial activity against Plasmodium berghei NK65 infected in Swiss Webster mice (Mus musculus) assessed as average parasitaemia at 1.1 mg/kg, perorally administered 1 day after infection for 3 days measured after 10 days post infection", "assay_type": "functional", "conditions": "route oral"}, "HeLa [5]": {"tested_on": "HeLa", "test": "Cell cycle arrest in human HeLa cells assessed as decrease in G2/M phase accumulation at 20 uM after 24 hrs by FACS analysis", "assay_type": "functional", "design": "scale not given: the % may be the effect or the level left"}, "Plasmodium berghei [6]": {"tested_on": "Plasmodium berghei", "test": "Antiplasmodial activity against Plasmodium berghei NK65 infected in Swiss Webster mice (Mus musculus) assessed as average parasitaemia at 1.1 mg/kg, perorally administered 1 day after infection for 3 days measured after 28 days post infection", "assay_type": "functional", "conditions": "route oral", "procedure,_shortened": "(§2)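 Male Swiss Webster mice (18-20 g, ≥5/group) inoculated i.p. with 2×10^7 P. berghei NK-65 parasitized RBC; oral dosing (100 μl, SSV or dilute HCl vehicle) once daily for 3 days from day 1; Giemsa-stained tail blood smears days 5–28; inhibition is % decrease versus untreated controls on day 5.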"}, "Plasmodium berghei [7]": {"tested_on": "Plasmodium berghei", "test": "Antiplasmodial activity against Plasmodium berghei NK65 infected in Swiss Webster mice (Mus musculus) assessed as average parasitaemia at 1.1 mg/kg, perorally administered 1 day after infection for 3 days measured after 14 days post infection", "assay_type": "functional", "conditions": "route oral"}, "Mus musculus [8]": {"tested_on": "Mus musculus", "test": "Toxicity in Plasmodium berghei NK65 infected Swiss Webster mice (Mus musculus) at 3 mg/kg, intraperitoneally administered as 10 doses measured after 3 days of inoculation", "assay_type": "organism-based", "design": "dose 3 mg/kg, route intraperitoneal", "conditions": "in vivo, ip, 72 h", "procedure,_shortened": "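Male Swiss Webster mice (18-20 g), 5 per group, were inoculated i.p. with 2×10^7 P. berghei NK-65 parasitized red cells. Compound was given i.p. at 10×3 mg/kg, with a vehicle-control group. Day of death, mean survival time and cure were recorded. Parasitemia was read on Giemsa-stained tail-blood smears (days 5, 7), with suppression relative to the control mean. Cure meant no parasitemia through day 28.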"}, "Plasmodium berghei [9]": {"tested_on": "Plasmodium berghei", "test": "Antiplasmodial activity against Plasmodium berghei NK65 infected in Swiss Webster mice (Mus musculus) assessed as average parasitaemia at 1.1 mg/kg, perorally administered 1 day after infection for 3 days measured after 7 days post infection", "assay_type": "functional", "conditions": "route oral"}, "Plasmodium berghei [10]": {"tested_on": "Plasmodium berghei", "test": "Antiplasmodial activity against Plasmodium berghei NK65 infected in Swiss Webster mice (Mus musculus) at 5 mg/kg, po", "assay_type": "functional"}, "Mus musculus [11]": {"tested_on": "Mus musculus", "test": "Toxicity in Plasmodium berghei NK65 infected Swiss Webster mice (Mus musculus) assessed as behavioral change at 100 mg/kg, perorally", "assay_type": "organism-based", "design": "dose 100 mg/kg, route oral", "conditions": "in vivo, po", "procedure,_shortened": "(§3)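 P. berghei NK-65 infection in male Swiss Webster mice (18-20 g; 2×10^7 parasitized erythrocytes i.p.; ≥5 per group). A single oral dose of 100 μl, diluted in SSV or 0.01 M HCl, then observation for toxicity signs and body weight. Parasitemia read from Giemsa-stained tail smears from day 5 through day 28. Mice free of parasitemia through day 28 counted as cured.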"}, "Plasmodium berghei [12]": {"tested_on": "Plasmodium berghei", "test": "Antiplasmodial activity against Plasmodium berghei NK65 infected in Swiss Webster mice (Mus musculus) assessed as average parasitaemia at 100 mg/kg, perorally administered 1 day after infection measured after 5 days post infection", "assay_type": "functional", "conditions": "route oral", "procedure,_shortened": "as §1"}, "Plasmodium berghei [13]": {"tested_on": "Plasmodium berghei", "test": "Antiplasmodial activity against Plasmodium berghei NK65 infected in Swiss Webster mice (Mus musculus) assessed as survivability at 5 mg/kg, perorally administered 1 day after infection for 3 days measured after 28 days post infection", "assay_type": "functional", "conditions": "route oral"}, "Plasmodium berghei [14]": {"tested_on": "Plasmodium berghei", "test": "Antiplasmodial activity against Plasmodium berghei infected in mice (Mus musculus) at 5 mg/kg, perorally administered 1 day post infection for 3 days", "assay_type": "functional", "conditions": "route oral"}, "[15]": {"test": "Antineuroinflammatory activity in LPS-stimulated rat neonatal microglia assessed as inhibition of PMA-induced TXB2 production preincubated 15 mins prior to PMA challenge measured after 70 mins", "assay_type": "functional, cell-based"}, "Plasmodium berghei [16]": {"tested_on": "Plasmodium berghei", "test": "Antiplasmodial activity against Plasmodium berghei NK65 infected in Swiss Webster mice (Mus musculus) assessed as parasitaemia cure at 100 mg/kg, perorally administered 1 day after infection measured after 28 days post infection", "assay_type": "functional", "conditions": "route oral", "procedure,_shortened": "as §3"}, "[17]": {"test": "Antineuroinflammatory activity in LPS-stimulated rat neonatal microglia assessed as drug level causing 50% PMA-induced LDH release preincubated 15 mins prior to PMA challenge measured after 70 mins", "assay_type": "functional", "procedure,_shortened": "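Neonatal rat microglia (2 × 10^5/well) primed with E. coli LPS 0.3 ng/mL for 17 h at 35.9 °C, washed with HBSS, given compound (0.01–10 μM) or DMSO 15 min, then PMA 1 μM; LDH read spectrophotometrically after 70 min; LDH50 relative to Triton X-100 (0.1%) release; duplicates.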"}, "Plasmodium berghei [18]": {"tested_on": "Plasmodium berghei", "test": "Antiplasmodial activity against Plasmodium berghei NK65 infected in Swiss Webster mice (Mus musculus) assessed as average parasitaemia at 100 mg/kg, perorally administered 1 day after infection measured after 21 days post infection", "assay_type": "functional", "conditions": "route oral", "procedure,_shortened": "as §1"}, "Plasmodium berghei [19]": {"tested_on": "Plasmodium berghei", "test": "Antiplasmodial activity against Plasmodium berghei infected in mice (Mus musculus) at 10 mg/kg, perorally administered 1 day post infection for 3 days", "assay_type": "functional", "conditions": "route oral"}, "HeLa [20]": {"tested_on": "HeLa", "test": "Cell cycle arrest in human HeLa cells assessed as increase in S phase accumulation at 10 uM after 24 hrs by FACS analysis", "assay_type": "functional"}, "Plasmodium berghei [21]": {"tested_on": "Plasmodium berghei", "test": "Antiplasmodial activity against Plasmodium berghei NK65 infected in Swiss Webster mice (Mus musculus) assessed as inhibition of parasitaemia at 1.1 mg/kg, perorally administered 1 day after infection for 3 days measured after 5 days post infection", "assay_type": "functional", "conditions": "route oral", "procedure,_shortened": "as §2"}, "Plasmodium berghei [22]": {"tested_on": "Plasmodium berghei", "test": "Antiplasmodial activity against Plasmodium berghei NK65 infected in Swiss Webster mice (Mus musculus) at 1.1 mg/kg, po", "assay_type": "functional", "procedure,_shortened": "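Male Swiss Webster mice (18-20 g), at least 5 per group, inoculated i.p. with 2×10^7 P. berghei NK-65 parasitized red cells from a donor mouse. Oral dosing (100 μl, in SSV or dilute HCl) from day one after infection, three-day modified Peters suppressive schedule. Giemsa-stained tail blood smears from day 5 through day 28. Inhibition is % parasitemia drop on day 5 versus untreated controls. Cure means no parasitemia through day 28.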"}},
  "data": [
    {"smiles": "O[C@]12C=C(c3nccc4c3[nH]c3ccccc34)[C@@H]3CCN(CCCC/C=C\\CC1)C[C@@]31C[C@@H]3/C=C\\CCCCN3[C@H]12", "note": "[MANZAMINE A]", "values": [
      {"measurement": "inhibition in vivo at 200 mg/kg", "setting": "Plasmodium berghei [1]", "value": 100, "unit": "%"},
      {"measurement": "inhibition in vivo at 5 mg/kg", "setting": "Plasmodium berghei [2]", "value": 4.5, "unit": "%"},
      {"measurement": "inhibition in vivo at 50 mg/kg", "setting": "Plasmodium berghei [3]", "value": 100, "unit": "%"},
      {"measurement": "ED50", "setting": "Plasmodium yoelii", "value": 0.57, "unit": "mg/kg"},
      {"measurement": "ED90", "setting": "Plasmodium yoelii", "value": 1.7, "unit": "mg/kg"},
      {"measurement": "inhibition in vivo at 1.1 mg/kg", "setting": "Plasmodium berghei [4]", "value": 11.5, "unit": "%"},
      {"measurement": "Activity", "setting": "HeLa [5]", "value": 11.8, "unit": "%"},
      {"measurement": "inhibition in vivo at 1.1 mg/kg", "setting": "Plasmodium berghei [6]", "value": 58.6, "unit": "%"},
      {"measurement": "inhibition in vivo at 1.1 mg/kg", "setting": "Plasmodium berghei [7]", "value": 21.7, "unit": "%"},
      {"measurement": "Activity", "setting": "Mus musculus [8]", "value": "Non-toxic"},
      {"measurement": "inhibition in vivo at 1.1 mg/kg", "setting": "Plasmodium berghei [9]", "value": 5.5, "unit": "%"},
      {"measurement": "inhibition in vivo at 5 mg/kg", "setting": "Plasmodium berghei [10]", "value": "> 30", "unit": "%"},
      {"measurement": "Activity", "setting": "Mus musculus [11]", "value": "Non-toxic"},
      {"measurement": "inhibition in vivo at 100 mg/kg", "setting": "Plasmodium berghei [12]", "value": 0, "unit": "%"},
      {"measurement": "inhibition in vivo at 5 mg/kg", "setting": "Plasmodium berghei [13]", "value": 100, "unit": "%"},
      {"measurement": "Activity", "setting": "Plasmodium berghei [14]", "value": 24.3, "unit": "days"},
      {"measurement": "IC50", "setting": "[15]", "value": "< 100", "unit": "nM"},
      {"measurement": "inhibition in vivo at 100 mg/kg", "setting": "Plasmodium berghei [16]", "value": 100, "unit": "%"},
      {"measurement": "Activity", "setting": "[17]", "value": ">10", "unit": "µM"},
      {"measurement": "inhibition in vivo at 100 mg/kg", "setting": "Plasmodium berghei [18]", "value": 0, "unit": "%"},
      {"measurement": "Activity", "setting": "Plasmodium berghei [19]", "value": 14.3, "unit": "days"},
      {"measurement": "Activity", "setting": "HeLa [20]", "value": 59.1, "unit": "%"},
      {"measurement": "inhibition in vivo at 1.1 mg/kg", "setting": "Plasmodium berghei [21]", "value": 75, "unit": "%"},
      {"measurement": "inhibition in vivo at 1.1 mg/kg", "setting": "Plasmodium berghei [22]", "value": 26.5, "unit": "%"}
    ]}
  ]
}
